# High-throughput results deposited in PubChem by Johns Hopkins Ion Channel Center.
# Only some compounds are listed: those with a hit (about 3.7% of all), similar ones and a draw of the others.
# Kir21 inh: blocks the mouse Kir2.1 inward-rectifier potassium channel; hit rate 0.85% among 310,000; B-score at 10 µM; AID 1672; HEK293-Kir2.1, FluxOR thallium flux fluorescence; stronger effect = lower value; P35561;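 active = fluorescence ratio B-score at or below minus 3 SD of library scores, with starting-brightness B-score within 2 SD, cut at about -4.2 in these data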;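 also: channel flux triggered by added potassium and thallium sulfate stimulus; B-score of peak minus minimum fluorescence over baseline after thallium stimulus; more negative B-score means stronger Kir2.1 block with less thallium influx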
# KCNQ1 pot: potentiates or activates the human KCNQ1 potassium channel | P51787 | CHO-K1 KCNQ1, thallium flux FluxOR fluorescence; stronger effect = higher value | B-score at 10 µM | hit rate 0.35% among 310,000 | AID 2648;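 active = fluorescence ratio B-score, a plate-corrected score, at least three library SD, with initial intensity B-score within 5 SD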
#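 Material: CHO-K1 cells stably expressing KCNQ1. Medium: assay buffer for compound exposure, DMSO matched across wells. Reagent: K+/Tl+ depolarizing stimulus. Compound dosing: single-concentration screen. Times: 37 °C overnight plating, 90-min dark dye load, 20-min compound pretreatment. Technique: FluxOR Tl+ flux fluorescence.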
# hERG protect: compounds protecting human hERG from proarrhythmic drug block. Q12809. CHO-hERG, FluxOR thallium flux, dofetilide IC70 present. activation (rescue from dofetilide block), less the hit threshold, % at 10 µM. hit rate 0.51% among 310,000;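 active = activation above the mean of controls blocked by dofetilide plus 5 SD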;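 also: thallium influx through hERG after potassium depolarization seen as dye fluorescence rise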
# KCNQ1 block: inhibitors of human KCNQ1 potassium channel; P51787; CHO-K1 KCNQ1, FluxOR thallium flux fluorescence; stronger effect = higher value; B-score at 10 µM; hit rate 1.3% among 310,000; AID 2642;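 active = compounds whose thallium flux B-score, printed positive for inhibition, exceeds three library SD while starting fluorescence stays within three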;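 also: channel opened by potassium depolarization with thallium stimulus after 20 min compound exposure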
# KCNK9 block: human KCNK9 channel inhibition; Q9NPC2; HEK293 KCNK9, FluxOR thallium flux fluorescence; stronger effect = lower value; B-score at 10 µM; hit rate 1.2% among 310,000; AID 488922;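 active = ratio B-score over 3 SD below the library mean, with starting fluorescence within 5 SD of its mean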;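 also: negative B-score means less thallium flux so channel inhibition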
# KCNK3 block: human KCNK3 channel inhibition, primary screen | AID 602410 | B-score at 10 µM | CHO-KCNK3 thallium flux, FluxOR fluorescence; stronger effect = lower value | hit rate 0.84% among 340,000;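 active = B-score under library mean minus 4 SD, starting fluorescence ratio at most library mean plus 5 SD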;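 also: more negative B-score means stronger inhibition of thallium flux through KCNK3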
# Target sequence (O14649 whole entry, looked up): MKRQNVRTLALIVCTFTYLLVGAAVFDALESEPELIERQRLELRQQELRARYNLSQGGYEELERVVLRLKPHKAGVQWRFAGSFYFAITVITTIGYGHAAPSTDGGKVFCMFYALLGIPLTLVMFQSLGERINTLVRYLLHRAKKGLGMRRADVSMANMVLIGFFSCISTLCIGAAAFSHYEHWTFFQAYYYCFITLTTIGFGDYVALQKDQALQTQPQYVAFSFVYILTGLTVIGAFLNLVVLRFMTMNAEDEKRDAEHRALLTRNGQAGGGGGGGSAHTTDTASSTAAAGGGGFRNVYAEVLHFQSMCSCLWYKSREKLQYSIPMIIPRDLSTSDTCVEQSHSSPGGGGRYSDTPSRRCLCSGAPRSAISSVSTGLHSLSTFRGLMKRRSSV
# * hit, by the source's call; i = inactive; . = not tested or not shown.
SMILES,Kir21 inh,KCNQ1 pot,hERG protect,KCNQ1 block,KCNK9 block,KCNK3 block
CC(C)(C)NC(=O)CN(Cc1cccs1)C(=O)CN1C(=O)C(=O)c2ccccc21,0.22,i,-8.8,i,i,i
CN(Cc1ccon1)C(=O)C1CCC(=O)N(Cc2ccc(Cl)cc2)C1 (stereo not drawn),0.17,i,-6.3,i,i,i
COc1ccc(C(=O)Nc2oc(-c3ccccc3)c(-c3ccccc3)c2C#N)cc1,-0.55,i,-16.4,7*,i,i
CC1CCCC(C)N1/N=C/c1cc(Br)cc(Br)c1O (stereo not drawn),0.68,i,-9.0,i,i,i
O=C(c1cc(F)ccc1F)C1CCCN(Cc2cccn2-c2ccccn2)C1 (stereo not drawn),-0.53,i,-16.9,i,i,i
Cc1csc(NC(=S)NC(=O)c2ccccc2)n1,1.43,i,4.7*,i,i,i
O=C(NCCc1ccccn1)c1cc2ccccc2o1,2.42,i,-3.4,i,i,i
CC(NC(=O)CCN1C(=O)c2ccccc2C1=O)c1ccc2c(c1)CCCC2 (stereo not drawn),-4.21*,i,-1.4,i,i,i
CCCn1c(O)c(N=NC(=O)c2ccco2)c2ccccc21,0.2,i,59.7*,i,i,i
Cc1cc(Nc2ncc(Cl)cc2Cl)n(-c2ccccc2C)n1,-4.81*,i,-4.2,i,i,i
CCc1cc2c(=O)n(Cc3ccco3)c(SCC(=O)N3CCCc4ccccc43)nc2s1,0.45,i,-7.4,6*,i,i
N#C/C(=C\c1ccc(-c2ccccc2Cl)o1)C(=O)Nc1nc2ccccc2s1,0.5,i,10.3*,i,i,i
CCCCc1ccc(NC(=O)Nc2cc(C)nn2C)cc1,-0.5,i,-9.6,i,i,i
CN1CCN(C(=S)c2cn(Cc3ccc(F)cc3)c3ccccc23)CC1,0.12,i,-11.4,i,i,i
CNC(=O)c1c(NC(=O)C2=COCCO2)sc2c1CCCC2,-0.65,i,-10.8,i,i,i
COc1ccc(OC)c(NC(=O)c2cccnc2Sc2cc(C)ccc2C)c1,-1.9,i,-5.9,i,-7.59*,i
COc1ccc(CCNCC(O)COc2cccc(Br)c2)cc1 (stereo not drawn),-8.74*,i,-9.9,i,i,i
Cc1cccc(NC(=S)NC(=O)c2ccc(Br)o2)c1C,0.37,i,46.5*,i,i,i
CCC(NC(=S)NC1CCCCC1)c1ccc(C(C)C)cc1 (stereo not drawn),0.88,i,-9.3,10*,i,i
Cc1cccc(CNC(=O)c2ccc3nc(Cc4ccccc4F)oc3c2)n1,0.36,i,-8.4,i,i,i
CCOc1cc(C(=O)NC)cc(OCC)c1OCC,1.62,i,9.7*,i,i,i
CC(C)c1nc(SCC(=O)Nc2ccc(C(=O)O)cc2)c2c3c(sc2n1)CCCC3,-0.05,i,-2.4,i,i,i
COc1ccc(CNC(=O)Cc2cn(C)c3ccccc23)c(OC)c1,-4.35*,i,-7.6,i,i,i
Cc1cc(C)c2ccc(C)[n+]([O-])c2c1O,0.13,8*,-7.0,i,i,i
COC(=O)NCc1ccc2c(c1)OCO2,1.38,i,-8.5,i,i,i
SMILES,Kir21 inh,KCNQ1 pot,hERG protect,KCNQ1 block,KCNK9 block,KCNK3 block
O=C(COC(=O)CCC(=O)c1ccc(F)cc1)Nc1ccc2[nH]c(=O)[nH]c2c1,-1.5,i,-7.1,i,i,i
CC(C)C(=O)NC(=S)N(Cc1ccccc1)Cc1ccccc1,-0.41,i,-5.6,i,i,i
c1ccc(-c2cc3ccccc3[nH]2)cc1,1.96,i,-11.4,i,i,i
OC(COCc1ccc(Cl)cc1)CN1CCN(CC(O)COCc2ccc(Cl)cc2)CC1 (stereo not drawn),-4.88*,i,-18.6,i,i,i
COc1cc(/C=N/N2C(=O)CSC2=S)ccc1O,-0.19,i,-12.3,i,i,i
CCN1/C(=C/C(C)=C/c2sc3ccccc3[n+]2CC)Sc2ccccc21,1.76,i,-26.1,i,i,-14.7*
CC(C)OC(=O)/C(=C/c1ccc2c(c1)c1ccccc1n2C)NC(=O)c1ccccc1,0.35,i,-3.9,i,-7.61*,i
Cc1cc(NCCCn2ccnc2)n2nc(C)c(-c3ccccc3)c2n1,-3.92,i,-15.4,6*,i,i
CC1=C(C)/C(=N\OS(=O)(=O)c2ccccc2)C=CC1=O,-11.1*,i,-2.2,i,i,i
COC(=O)c1sccc1NC(=O)Nc1ccccc1Cl,0.24,i,-10.7,i,i,i
C/C(=N\Nc1nc2ccccc2[nH]1)c1ccc(Cl)s1,1.37,11*,-8.2,i,i,i
CSc1ncccc1C(=O)OCC(=O)c1ccc(C)s1,.,.,.,.,.,i
COc1cccc(CN(C)C(=O)c2cc(COc3ccc(-n4cncn4)cc3)on2)c1,-1.4,i,-14.3,i,i,i
Cn1c(=O)c2nc(NCc3ccccc3)sc2n(C)c1=O,.,.,.,.,.,i
O=C(NNc1c2ccccc2nc2ccccc12)C12CC3CC(CC(C3)C1)C2,1.01,i,-0.4,i,i,i
C=CCN(CC=C)C(=S)NC(=O)c1ccc(-c2ccccc2)cc1,0.8,15*,-0.1,i,i,i
CSc1nc2c(c(=O)[nH]1)C(c1ccc(C(F)(F)F)cc1)CC(=O)N2 (stereo not drawn),0.07,i,-5.0,i,i,i
N#Cc1ccsc1NC(=O)CCc1ccccc1,2.05,i,-17.1,i,i,i
Nc1nc(=S)[nH]c2c1C1(CCCCC1)Cc1ccccc1-2,1.43,i,-2.8,i,i,i
O=C(NC(=S)N1CCN(C/C=C/c2ccccc2)CC1)c1c(F)cccc1F,0.01,7*,-3.6,i,i,i
COc1cc(F)ccc1S(=O)(=O)n1c(C)nc2ccccc21,-6.5*,i,-6.0,i,i,i
Cc1c(Cl)cccc1NC(=O)CCN1CCN(C)CC1,1.68,i,1.7,i,i,i
CCN1CCN(c2ccc(Cl)cc2NC(=O)c2ccc(-n3nc(C)cc3C)cc2)CC1,.,.,.,.,.,i
CCCN1CCC(=O)N([C@H](CO)CC(C)C)CC1,-0.47,i,-6.5,i,i,i
CCOC(=O)c1ccc(NC(=S)NNC(=O)c2cc(-c3cccnc3)nc3ccccc23)cc1,-0.18,i,-22.2,10*,i,i
COc1ccc(/C=C/C2=Nc3ccccc3NC(C)(C)C2)cc1OC,-0.4,i,-9.4,i,i,i
